pIC50: −log10 of the molar value.
How the values were obtained:
Format in all cases: functional
[1] = tested on: DU-145; test: Antiproliferative activity against human DU145 cells assessed as reduction in cell growth incubated for 96 hrs by propidium iodide based 2D monolayer assay; details: DU-145, 96 h
In short: (§1)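 After 24 h recovery, compound in medium or medium alone (control wells) was added at 10 half-log concentrations from 0.0032 to 100 µM, in triplicate, with at most 0.3% DMSO. After 96 h, wells were PBS-washed, stained with 7 µg/ml PI and 0.1% Triton X-100, and fluorescence read at 530/620 nm. IC50 came from a 4-parameter fit, geometric mean.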

[2] = tested on: LNCaP; test: Antiproliferative activity against human LNCAP cells assessed as reduction in cell growth incubated for 96 hrs by propidium iodide based 2D monolayer assay; in short: as §1
[3] = tested on: VCaP; test: Antiproliferative activity against human VCaP cells assessed as reduction in cell growth incubated for 96 hrs by propidium iodide based 2D monolayer assay
In short: (§2)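 VCaP cells in RPMI 1640 with 10% FCS at 37 °C, 5% CO2, seeded 4,000–20,000 cells/well and left 24 h before dosing. Compounds from DMSO stocks were diluted in half-log steps in medium, 10 concentrations 0.0032–100 μM, triplicate wells, max 0.3% DMSO. After 96 h, cells were washed, stained with 7 μg/ml propidium iodide plus 0.1% Triton X-100 for 1–2 h at room temperature, and fluorescence read at ex 530/em 620 nm.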

[4] = tested on: VCaP; test: Antiproliferative activity against human VCaP cells assessed as T/C value at 3.2 x 10^-3 uM incubated for 96 hrs by propidium iodide based 2D monolayer assay; in short: as §2
[5] = tested on: VCaP; test: Antiproliferative activity against human VCaP cells assessed as T/C value at 1 x 10^-2 uM incubated for 96 hrs by propidium iodide based 2D monolayer assay
In short: as §1, with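 “Cells were kept in RPMI 1640 with 25 mM HEPES, 10% FCS and gentamicin at 37 °C under 5% CO2, and plated at 4,000-20,000 cells/well. After 24” for “After 24”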

[6] = tested on: VCaP; test: Antiproliferative activity against human VCaP cells assessed as T/C value at 3.2 x 10^-2 uM incubated for 96 hrs by propidium iodide based 2D monolayer assay; in short: as §2
[7] = tested on: VCaP; test: Antiproliferative activity against human VCaP cells assessed as T/C value at 1 x 10^-1 uM incubated for 96 hrs by propidium iodide based 2D monolayer assay
In short: as §1, with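 “Cells were kept in RPMI 1640 with 25 mM HEPES, 10% FCS and gentamicin at 37 °C under 5% CO2, and plated at 4,000-20,000 cells/well. After 24” for “After 24”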

[8] = tested on: VCaP; test: Antiproliferative activity against human VCaP cells assessed as T/C value at 3.2 x 10^-1 uM incubated for 96 hrs by propidium iodide based 2D monolayer assay; in short: as §2
[9] = tested on: VCaP; test: Antiproliferative activity against human VCaP cells assessed as T/C value at 1 uM incubated for 96 hrs by propidium iodide based 2D monolayer assay
In short: as §1, with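 “Cells were kept in RPMI 1640 with 25 mM HEPES, 10% FCS and gentamicin at 37 °C under 5% CO2, and plated at 4,000-20,000 cells/well. After 24” for “After 24”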

[10] = tested on: VCaP; test: Antiproliferative activity against human VCaP cells assessed as T/C value at 1 x 10^1 uM incubated for 96 hrs by propidium iodide based 2D monolayer assay
In short: as §1, with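 “Cells were kept in RPMI 1640 with 25 mM HEPES, 10% FCS and gentamicin at 37 °C under 5% CO2, and plated at 4,000-20,000 cells/well. After 24” for “After 24”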

[11] = tested on: VCaP; test: Antiproliferative activity against human VCaP cells assessed as T/C value at 3.2 x 10^1 uM incubated for 96 hrs by propidium iodide based 2D monolayer assay; in short: as §2
[12] = tested on: VCaP; test: Antiproliferative activity against human VCaP cells assessed as T/C value at 1 x 10^2 uM incubated for 96 hrs by propidium iodide based 2D monolayer assay
In short: as §1, with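 “Cells were kept in RPMI 1640 with 25 mM HEPES, 10% FCS and gentamicin at 37 °C under 5% CO2, and plated at 4,000-20,000 cells/well. After 24” for “After 24”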

[13] = tested on: LNCaP; test: Antiproliferative activity against human LNCAP cells assessed as T/C value at 3.2 x 10^-3 uM incubated for 96 hrs by propidium iodide based 2D monolayer assay
In short: as §1, with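 “Cells were kept in RPMI 1640 with 25 mM HEPES, 10% FCS and gentamicin at 37 °C under 5% CO2, and plated at 4,000-20,000 cells/well. After 24” for “After 24”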

[14] = tested on: LNCaP; test: Antiproliferative activity against human LNCAP cells assessed as T/C value at 3.2 x 10^-2 uM incubated for 96 hrs by propidium iodide based 2D monolayer assay
In short: as §1, with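 “Cells were kept in RPMI 1640 with 25 mM HEPES, 10% FCS and gentamicin at 37 °C under 5% CO2, and plated at 4,000-20,000 cells/well. After 24” for “After 24”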

[15] = tested on: LNCaP; test: Antiproliferative activity against human LNCAP cells assessed as T/C value at 1 x 10^-1 uM incubated for 96 hrs by propidium iodide based 2D monolayer assay
In short: as §1, with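 “Cells were kept in RPMI 1640 with 25 mM HEPES, 10% FCS and gentamicin at 37 °C under 5% CO2, and plated at 4,000-20,000 cells/well. After 24” for “After 24”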

[16] = tested on: LNCaP; test: Antiproliferative activity against human LNCAP cells assessed as T/C value at 1 uM incubated for 96 hrs by propidium iodide based 2D monolayer assay
In short: as §1, with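 “Cells were kept in RPMI 1640 with 25 mM HEPES, 10% FCS and gentamicin at 37 °C under 5% CO2, and plated at 4,000-20,000 cells/well. After 24” for “After 24”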

[17] = tested on: LNCaP; test: Antiproliferative activity against human LNCAP cells assessed as T/C value at 3.2 uM incubated for 96 hrs by propidium iodide based 2D monolayer assay
In short: as §1, with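 “Cells were kept in RPMI 1640 with 25 mM HEPES, 10% FCS and gentamicin at 37 °C under 5% CO2, and plated at 4,000-20,000 cells/well. After 24” for “After 24”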

[18] = tested on: LNCaP; test: Antiproliferative activity against human LNCAP cells assessed as T/C value at 1 x 10^2 uM incubated for 96 hrs by propidium iodide based 2D monolayer assay
In short: as §1, with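 “Cells were kept in RPMI 1640 with 25 mM HEPES, 10% FCS and gentamicin at 37 °C under 5% CO2, and plated at 4,000-20,000 cells/well. After 24” for “After 24”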

[19] = tested on: CWR22R; test: Antiproliferative activity against human 22Rv1 cells assessed as T/C value at 3.2 x 10^-3 uM incubated for 96 hrs by propidium iodide based 2D monolayer assay
In short: as §1, with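 “Cells were kept in RPMI 1640 with 25 mM HEPES, 10% FCS and gentamicin at 37 °C under 5% CO2, and plated at 4,000-20,000 cells/well. After 24” for “After 24”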

[20] = tested on: CWR22R; test: Antiproliferative activity against human 22Rv1 cells assessed as T/C value at 1 x 10^-2 uM incubated for 96 hrs by propidium iodide based 2D monolayer assay
In short: as §1, with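 “Cells were kept in RPMI 1640 with 25 mM HEPES, 10% FCS and gentamicin at 37 °C under 5% CO2, and plated at 4,000-20,000 cells/well. After 24” for “After 24”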

[21] = tested on: CWR22R; test: Antiproliferative activity against human 22Rv1 cells assessed as T/C value at 3.2 x 10^-2 uM incubated for 96 hrs by propidium iodide based 2D monolayer assay
In short: as §1, with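 “Cells were kept in RPMI 1640 with 25 mM HEPES, 10% FCS and gentamicin at 37 °C under 5% CO2, and plated at 4,000-20,000 cells/well. After 24” for “After 24”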

[22] = tested on: CWR22R; test: Antiproliferative activity against human 22Rv1 cells assessed as T/C value at 1 x 10^-1 uM incubated for 96 hrs by propidium iodide based 2D monolayer assay
In short: as §1, with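 “Cells were kept in RPMI 1640 with 25 mM HEPES, 10% FCS and gentamicin at 37 °C under 5% CO2, and plated at 4,000-20,000 cells/well. After 24” for “After 24”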

[23] = tested on: CWR22R; test: Antiproliferative activity against human 22Rv1 cells assessed as T/C value at 3.2 x 10^-1 uM incubated for 96 hrs by propidium iodide based 2D monolayer assay
In short: as §1, with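 “Cells were kept in RPMI 1640 with 25 mM HEPES, 10% FCS and gentamicin at 37 °C under 5% CO2, and plated at 4,000-20,000 cells/well. After 24” for “After 24”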

[24] = tested on: CWR22R; test: Antiproliferative activity against human 22Rv1 cells assessed as T/C value at 1 uM incubated for 96 hrs by propidium iodide based 2D monolayer assay
In short: as §1, with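 “Cells were kept in RPMI 1640 with 25 mM HEPES, 10% FCS and gentamicin at 37 °C under 5% CO2, and plated at 4,000-20,000 cells/well. After 24” for “After 24”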

[25] = tested on: CWR22R; test: Antiproliferative activity against human 22Rv1 cells assessed as T/C value at 1 x 10^1 uM incubated for 96 hrs by propidium iodide based 2D monolayer assay
In short: as §1, with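 “Cells were kept in RPMI 1640 with 25 mM HEPES, 10% FCS and gentamicin at 37 °C under 5% CO2, and plated at 4,000-20,000 cells/well. After 24” for “After 24”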

[26] = tested on: CWR22R; test: Antiproliferative activity against human 22Rv1 cells assessed as T/C value at 3.2 x 10^1 uM incubated for 96 hrs by propidium iodide based 2D monolayer assay
In short: as §1, with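 “Cells were kept in RPMI 1640 with 25 mM HEPES, 10% FCS and gentamicin at 37 °C under 5% CO2, and plated at 4,000-20,000 cells/well. After 24” for “After 24”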

[27] = tested on: DU-145; test: Antiproliferative activity against human DU145 cells assessed as T/C value at 3.2 x 10^-3 uM incubated for 96 hrs by propidium iodide based 2D monolayer assay; in short: as §1
[28] = tested on: DU-145; test: Antiproliferative activity against human DU145 cells assessed as T/C value at 1 x 10^-2 uM incubated for 96 hrs by propidium iodide based 2D monolayer assay; in short: as §1
[29] = tested on: DU-145; test: Antiproliferative activity against human DU145 cells assessed as T/C value at 1 x 10^-1 uM incubated for 96 hrs by propidium iodide based 2D monolayer assay; in short: as §1
[30] = tested on: DU-145; test: Antiproliferative activity against human DU145 cells assessed as T/C value at 3.2 x 10^-1 uM incubated for 96 hrs by propidium iodide based 2D monolayer assay; in short: as §1
[31] = tested on: DU-145; test: Antiproliferative activity against human DU145 cells assessed as T/C value at 1 uM incubated for 96 hrs by propidium iodide based 2D monolayer assay; in short: as §1
[32] = tested on: DU-145; test: Antiproliferative activity against human DU145 cells assessed as T/C value at 1 x 10^2 uM incubated for 96 hrs by propidium iodide based 2D monolayer assay
In short: as §1, with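 “Cells were kept in RPMI 1640 with 25 mM HEPES, 10% FCS and gentamicin at 37 °C under 5% CO2, and plated at 4,000-20,000 cells/well. After 24” for “After 24”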

SMILES | pIC50 [1] | IC70 [1] [µM] | pIC50 [2] | IC70 [2] [µM] | pIC50 [3] | IC70 [3] [µM] | T/C [4] [%] | T/C [5] [%] | T/C [6] [%] | T/C [7] [%] | T/C [8] [%] | T/C [9] [%] | T/C [10] [%] | T/C [11] [%] | T/C [12] [%] | T/C [13] [%] | T/C [14] [%] | T/C [15] [%] | T/C [16] [%] | T/C [17] [%] | also measured
CC1(C)C(=O)N(c2ccc(C#N)cc2C(F)(F)F)C(=S)N1c1cccc(S(F)(F)(F)(F)F)c1 | 4.00 | > 100 | 5.39 | 19.9 | 4.00 | > 100 | 106 | 84 | 88 | 88 | 89 | 76 | 59 | 57 | 57 | 83 | 103 | 94 | 79 | 54 | T/C [18]: 21%; T/C [19]: 104%; T/C [20]: 104%; T/C [21]: 107%; T/C [22]: 102%; T/C [23]: 101%; T/C [24]: 97%; T/C [25]: 60%; T/C [26]: 56%; T/C [27]: 102%; T/C [28]: 104%; T/C [29]: 103%; T/C [30]: 110%; T/C [31]: 112%; T/C [32]: 83%
CC1(C)C(=O)N(c2ccc(C#N)cc2C(F)(F)F)C(=S)N1c1ccc(S(F)(F)(F)(F)F)cc1 | 4.90 | 29.1 | 5.52 | 5.34 | 4.00 | > 100 | 93 | 100 | 103 | 103 | 89 | 85 | 59 | 64 | 47 | 76 | 78 | 77 | 66 | 51 | T/C [18]: 7%; T/C [19]: 106%; T/C [20]: 104%; T/C [21]: 104%; T/C [22]: 98%; T/C [23]: 101%; T/C [24]: 99%; T/C [25]: 25%; T/C [26]: 17%; T/C [27]: 105%; T/C [28]: 111%; T/C [29]: 114%; T/C [30]: 115%; T/C [31]: 104%; T/C [32]: 16%
